Columns and labels:
Micrococcus luteus = experiment: Antimicrobial activity against Micrococcus luteus ATCC 10240 after 24 hrs by Kirby-Bauer agar diffusion assay; assay type: functional
Summary of the method: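 Modified Kirby-Bauer well diffusion. Overnight LB cultures (18–24 h) were standardized in 0.9% saline to 0.5 McFarland and mixed into melted MHII agar at 47–50 °C, giving ~5×10³ CFU/mL. 9 mm wells received 50 µL of 2.0 mM compound in 10:1 MeOH:DMSO. Plates were incubated 24 h at 37 °C, then growth-inhibition zone diameter was measured (mm) by caliper.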

HeLa = experiment: Cytotoxicity against human HeLa cells; assay type: cell-based
PC-3 = experiment: Cytotoxicity against human PC3 cells; assay type: cell-based
MCF7 = experiment: Cytotoxicity against human MCF7 cells; assay type: cell-based

| Compound | diameter of the inhibition zone (DIZ) (Micrococcus luteus) | Activity (HeLa) | Activity (PC-3) | Activity (MCF7) |
| --- | --- | --- | --- | --- |
| CO[C@@H]1C=CC[C@H]1N(O)c1ncccc1C (racemic) | >14 mm | Non-toxic | Non-toxic | Non-toxic |
| O=Nc1ncc(C(F)(F)F)cc1Cl | <=14 mm | Non-toxic | Non-toxic | Non-toxic |
| Cc1cccnc1N=O | <=14 mm | Non-toxic | Non-toxic | Non-toxic |
| CC(C)(C)OC(=O)NO | <=14 mm | Non-toxic | Non-toxic | Non-toxic |
| Cc1cc(N2OC3C=CC2C3)no1 (racemic) | <=14 mm | Non-toxic | Non-toxic | Non-toxic |
| O=C(Cc1ccccc1)NO [PHENYLACETOHYDROXAMIC ACID] | <=14 mm | Non-toxic | Non-toxic | Non-toxic |
| C=C(C)C(CC/C(C)=C/CO)N(O)c1ccc(Br)cn1 (racemic) | >14 mm | Non-toxic | Non-toxic | Non-toxic |
| COc1ccc(CON(Cc2cccc(Oc3ccccc3)c2)c2ccccn2)cc1 | <=14 mm | Non-toxic | Non-toxic | Non-toxic |
| O=C(Cc1ccccc1)N1OC2C=CC1CC2 (racemic) | <=14 mm | Non-toxic | Non-toxic | Non-toxic |
| CC(C)OC1C=C[C@@H](N(O)c2ccc(Br)cn2)C1 (mixture of isomers) | >14 mm | Non-toxic | Non-toxic | Non-toxic |
| C=C(CCC=C(C)C)C(CO)N(O)c1ccc(Br)cn1 (racemic) | >14 mm | Non-toxic | Non-toxic | Non-toxic |
| CCCN(OCc1ccc(OC)cc1)c1ccccn1 | <=14 mm | Non-toxic | Non-toxic | Non-toxic |
| Cc1cccc(N(O)[C@@H]2C=CC(OC(C)C)C2)n1 (mixture of isomers) | >14 mm | Non-toxic | Non-toxic | Non-toxic |
| O[C@H]1C=C[C@@H](N(O)c2ccc(Br)cn2)C1 (racemic) | >14 mm | Non-toxic | Non-toxic | Non-toxic |
| O=Nc1ncc(Cl)cc1Cl | <=14 mm | Non-toxic | Non-toxic | Non-toxic |
| CO[C@@H]1C=CC[C@H]1N(O)c1ccc(Br)cn1 (racemic) | >14 mm | Non-toxic | Non-toxic | Non-toxic |
| CC(C)(C)OC(=O)N1OC2C=CC1C2 (racemic) | <=14 mm | Non-toxic | Non-toxic | Non-toxic |

| Compound | diameter of the inhibition zone (DIZ) (Micrococcus luteus) | Activity (HeLa) | Activity (PC-3) | Activity (MCF7) |
| --- | --- | --- | --- | --- |
| Cc1cc(N(O)[C@H]2CC=C[C@@H]2OC(C)(C)C)no1 (racemic) | >14 mm | Non-toxic | Non-toxic | Non-toxic |
| CO[C@@H]1C=C[C@@H](N(O)C(=O)OC(C)(C)C)C1 (racemic) | <=14 mm | Non-toxic | Non-toxic | Non-toxic |
| COC1C=C[C@@H](N(O)c2ccc(Br)cn2)C1 (mixture of isomers) | >14 mm | Non-toxic | Non-toxic | Non-toxic |
| O=Nc1ccc(Cl)cn1 | <=14 mm | Non-toxic | Non-toxic | Non-toxic |
| C=CCO[C@@H]1C=CCC[C@H]1N(O)c1ccc(Br)cn1 (racemic) | >14 mm | Non-toxic | Non-toxic | Non-toxic |
| Cc1ccnc(N=O)c1 | <=14 mm | Non-toxic | Non-toxic | Non-toxic |
| Cc1cccc(N(O)[C@@H]2C=C[C@@H](OC(C)(C)C)CC2)n1 (racemic) | >14 mm | Non-toxic | Non-toxic | Non-toxic |
| O[C@@H]1C=CC[C@H]1N(O)c1ccc(Br)cn1 (racemic) | >14 mm | Non-toxic | Non-toxic | Non-toxic |
| CO[C@@H]1C=C[C@@H](N(O)C(=O)Cc2ccccc2)CC1 (racemic) | <=14 mm | Non-toxic | Non-toxic | Non-toxic |
| O=Nc1ccc(Br)cn1 | <=14 mm | Non-toxic | Non-toxic | Non-toxic |
| ON(c1ccc(Br)cn1)[C@@H]1CCC=C[C@H]1OCc1ccccc1 (relative stereo) | >14 mm | Non-toxic | Non-toxic | Non-toxic |
| O=C(Cc1ccccc1)N1OC2C=CC1C2 (racemic) | <=14 mm | Non-toxic | Non-toxic | Non-toxic |
| CC(C)C[C@H](NC(=O)OC(C)(C)C)C(=O)NO | <=14 mm | Non-toxic | Non-toxic | Non-toxic |
| CC(C)(C)O[C@@H]1C=CC[C@H]1N(O)c1ccc(Cl)cn1 | >14 mm | Non-toxic | Non-toxic | Non-toxic |
| Cc1cccc(N(O)[C@@H]2C=C[C@@H](OC(C)(C)C)C2)n1 (relative stereo) | >14 mm | Non-toxic | Non-toxic | Non-toxic |
| CC(C)O[C@@H]1C=CC[C@H]1N(O)c1ccc(Br)cn1 (racemic) | >14 mm | Non-toxic | Non-toxic | Non-toxic |
| O=Nc1ccc2ccccc2n1 | <=14 mm | Non-toxic | Non-toxic | Non-toxic |
